Test [1] deals with T1, skelemin fragment (Mus musculus, UniProt Q62234).
T1 sequence (Q62234 1113-1666): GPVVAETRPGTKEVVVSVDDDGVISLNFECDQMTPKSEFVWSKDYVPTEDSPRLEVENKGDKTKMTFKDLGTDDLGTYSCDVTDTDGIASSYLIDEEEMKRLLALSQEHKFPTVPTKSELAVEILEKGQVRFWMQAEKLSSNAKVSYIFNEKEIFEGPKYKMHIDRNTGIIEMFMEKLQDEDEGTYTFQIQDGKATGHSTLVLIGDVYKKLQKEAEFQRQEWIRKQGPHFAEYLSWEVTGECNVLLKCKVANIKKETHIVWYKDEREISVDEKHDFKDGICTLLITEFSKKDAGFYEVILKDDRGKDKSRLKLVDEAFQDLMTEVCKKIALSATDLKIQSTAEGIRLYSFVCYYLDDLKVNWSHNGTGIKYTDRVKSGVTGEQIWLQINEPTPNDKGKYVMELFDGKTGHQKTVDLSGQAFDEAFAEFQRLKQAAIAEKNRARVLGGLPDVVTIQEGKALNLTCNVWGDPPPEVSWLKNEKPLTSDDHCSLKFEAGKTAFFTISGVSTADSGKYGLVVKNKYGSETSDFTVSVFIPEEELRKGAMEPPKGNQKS
The experiment in a line: Solid-phase assay: binding of [125I]skelemin to peptides coated on wells. Conditions: wells coated with peptide 20 μg/mL, postcoated with 1% BSA. The essentials: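 Mouse skelemin fragment (residues 1113–1666) made as a GST fusion, cut free with thrombin and radioiodinated. Wells coated with wild-type or mutant αIIb 989–1008 peptide at 20 μg/mL, postcoated with 1% BSA, then given various concentrations of [125I]skelemin. Bound radioactivity counted.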

In test [2] the target is T2, skelemin binding to αIIbβ3 (Mus musculus, UniProt Q62234).
T2 sequence (Q62234 1113-1666): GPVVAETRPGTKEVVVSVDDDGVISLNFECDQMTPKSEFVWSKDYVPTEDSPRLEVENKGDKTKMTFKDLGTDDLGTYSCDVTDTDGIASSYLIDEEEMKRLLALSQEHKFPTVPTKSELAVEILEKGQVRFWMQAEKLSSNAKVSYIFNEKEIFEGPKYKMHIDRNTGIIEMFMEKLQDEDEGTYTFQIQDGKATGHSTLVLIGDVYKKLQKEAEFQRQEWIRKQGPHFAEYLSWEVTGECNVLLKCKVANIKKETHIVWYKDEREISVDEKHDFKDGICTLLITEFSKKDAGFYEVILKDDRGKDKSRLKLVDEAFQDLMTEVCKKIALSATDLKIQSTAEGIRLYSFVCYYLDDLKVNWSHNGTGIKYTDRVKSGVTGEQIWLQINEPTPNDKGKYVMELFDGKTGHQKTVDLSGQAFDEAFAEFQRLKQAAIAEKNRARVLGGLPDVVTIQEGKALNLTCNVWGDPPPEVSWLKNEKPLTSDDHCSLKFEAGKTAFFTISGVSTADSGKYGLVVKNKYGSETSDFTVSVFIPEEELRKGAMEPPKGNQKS
Also on record: species or system human.

In test [3] the target is T1, skelemin fragment. In kind it is binding. Put shortly:
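CM5 chip carried amine-coupled skelemin fragment (~900 RU). αIIb 989–1008 peptide at 0, 10, 20, 40, 100 and 200 μM in HBS-P with 1 mM Ca2+ and 1 mM Mg2+, injected at 5 μL/min for 10 min. Signal corrected against an EDC/NHS-activated, ethanolamine-blocked blank cell. Kd from best fit to an interaction model.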

Test [4] concerns the target fibrin monomer with both fibrinopeptides A and B cleaved (human) (UniProt P02671). The experiment in a line: solid-phase binding assay with 125I-labelled protein.
For test [5], the target named is human fibrinogen, depleted of fibronectin and plasminogen (human) (UniProt P02671). The description is as above.
Test [6] concerns the target fibrinogen D100 (100 kDa) fragment (human). The description is as above.
In test [7] the target is platelet integrin αIIbβ3 (human) (UniProt P05106). Described as above.
Test [8] has as its target cellulose-bound αIIb 9-mer peptide with Arg995 substituted with Ala (human) (UniProt P08514). The experiment in a line: peptide or protein array.
Test [9] has as its target αIIb 9-mer peptides with mutations of Val990, Phe992, and Leu1000. The experiment in a line: peptide or protein array.
The target in test [10] is cellulose-bound αIIb 9-mer peptide with Arg997 substituted with Ala (human) (UniProt P08514). The experiment in a line: peptide or protein array.
For test [11], the system named is αIIbβ3. In kind it is binding, human. Put shortly:
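αIIbβ3 purified from human platelets on Concanavalin A-agarose. Passed at 0, 50, 100, 200 and 500 μg/mL in HBS-P with 1 mM Ca2+/Mg2+ over amine-coupled skelemin fragment (~900 RU), with a fibrinogen parallel cell (~1300 RU) checking resting state. For activation, DTT 3 mM final, 15 min at 4 °C, then extensive dialysis; activated integrin injected 5 min at 10 μL/min. Blank-cell corrected.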

Test [12] deals with αIIbβ3. In kind it is binding, human. Conditions: integrin adsorbed on plastic without ligand.

Results on six molecules are retold here after publication PMC4540355 (Biochemistry, 2009).

Chain of human fibrinogen, depleted of fibronectin and plasminogen (human) (P02671 36-866, chain 1 of 3): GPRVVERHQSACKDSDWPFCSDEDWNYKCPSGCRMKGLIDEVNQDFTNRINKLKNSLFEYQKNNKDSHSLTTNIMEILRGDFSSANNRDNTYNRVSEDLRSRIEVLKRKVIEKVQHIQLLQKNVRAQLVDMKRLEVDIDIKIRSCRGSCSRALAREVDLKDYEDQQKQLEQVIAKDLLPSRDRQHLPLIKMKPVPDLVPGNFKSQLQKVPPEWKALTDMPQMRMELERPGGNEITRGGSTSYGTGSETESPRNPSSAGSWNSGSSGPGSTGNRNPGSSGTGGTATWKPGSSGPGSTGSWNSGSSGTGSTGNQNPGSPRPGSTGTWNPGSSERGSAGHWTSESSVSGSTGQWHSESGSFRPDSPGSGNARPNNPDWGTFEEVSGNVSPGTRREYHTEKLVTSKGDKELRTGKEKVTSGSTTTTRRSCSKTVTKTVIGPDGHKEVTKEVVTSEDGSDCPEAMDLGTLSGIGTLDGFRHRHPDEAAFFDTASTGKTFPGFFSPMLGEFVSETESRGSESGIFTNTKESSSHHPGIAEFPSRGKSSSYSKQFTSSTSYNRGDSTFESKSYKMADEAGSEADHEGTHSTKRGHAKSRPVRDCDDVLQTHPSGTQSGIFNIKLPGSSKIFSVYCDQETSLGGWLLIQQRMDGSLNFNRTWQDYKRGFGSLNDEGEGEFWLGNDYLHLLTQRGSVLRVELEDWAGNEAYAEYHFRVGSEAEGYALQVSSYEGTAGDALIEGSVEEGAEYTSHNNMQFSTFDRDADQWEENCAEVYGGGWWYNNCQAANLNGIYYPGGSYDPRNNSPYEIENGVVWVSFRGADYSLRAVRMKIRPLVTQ
Chain of human fibrinogen, depleted of fibronectin and plasminogen (human) (P02675 45-491, chain 2 of 3, further chain): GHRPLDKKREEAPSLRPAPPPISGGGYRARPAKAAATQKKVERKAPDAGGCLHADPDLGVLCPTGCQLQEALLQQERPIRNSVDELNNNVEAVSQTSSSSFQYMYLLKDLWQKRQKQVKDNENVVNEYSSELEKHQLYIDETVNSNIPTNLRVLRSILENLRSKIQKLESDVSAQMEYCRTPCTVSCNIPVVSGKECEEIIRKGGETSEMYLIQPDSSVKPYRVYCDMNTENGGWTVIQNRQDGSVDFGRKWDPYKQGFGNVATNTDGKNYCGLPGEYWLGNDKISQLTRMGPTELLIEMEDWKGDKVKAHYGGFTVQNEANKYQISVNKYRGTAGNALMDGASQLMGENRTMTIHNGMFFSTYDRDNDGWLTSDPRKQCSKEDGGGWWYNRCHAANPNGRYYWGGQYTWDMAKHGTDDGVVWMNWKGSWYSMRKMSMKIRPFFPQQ
Chain of human fibrinogen, depleted of fibronectin and plasminogen (human) (P02679 27-453, chain 3 of 3, further chain): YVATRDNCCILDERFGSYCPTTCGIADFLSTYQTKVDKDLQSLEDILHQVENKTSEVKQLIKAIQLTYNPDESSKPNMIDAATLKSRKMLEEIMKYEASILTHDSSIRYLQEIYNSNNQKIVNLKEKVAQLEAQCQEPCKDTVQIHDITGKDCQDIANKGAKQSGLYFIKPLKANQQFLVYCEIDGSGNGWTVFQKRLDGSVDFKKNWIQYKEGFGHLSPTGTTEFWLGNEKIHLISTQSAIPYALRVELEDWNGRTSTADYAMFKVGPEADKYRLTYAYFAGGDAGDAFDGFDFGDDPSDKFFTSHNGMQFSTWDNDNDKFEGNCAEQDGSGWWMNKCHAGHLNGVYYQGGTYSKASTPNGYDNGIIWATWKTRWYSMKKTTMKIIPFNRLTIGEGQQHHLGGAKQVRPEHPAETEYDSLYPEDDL
Chain of fibrin monomer with both fibrinopeptides A and B cleaved (human) (P02671 36-866, chain 1 of 3): as the sequence (P02671 36-866, chain 1 of 3) above
Chain of fibrin monomer with both fibrinopeptides A and B cleaved (human) (P02675 45-491, chain 2 of 3, further chain): as the sequence (P02675 45-491, chain 2 of 3, further chain) above
Chain of fibrin monomer with both fibrinopeptides A and B cleaved (human) (P02679 27-453, chain 3 of 3, further chain): as the sequence (P02679 27-453, chain 3 of 3, further chain) above

For “GY^715 WALLITIADAKEFAKF^730 [β3 mutant 2]”, the “Binding of [125I]skelemin to immobilized peptide” value (from here on “Binding of [125I]skelemin”) on skelemin fragment [1] was “still further loss”. The “Overall activity relative to the wild-type counterpart” value in test [2] (skelemin binding and inhibition) was “residual activity”.

For the molecule “KVGFFKANAPALEEDDEEGE [mutant αIIb peptide]”, the “Binding to skelemin coupled to the chip (SPR)” value at skelemin fragment [3] is on record as “did not bind”. The “Binding of [125I]skelemin” value at skelemin fragment [1] is “lost the ability to bind”. In addition, the “Inhibition of skelemin binding to αIIbβ3 prebound to ligands” value in [2] (mutant peptide) is “did not inhibit”.

In the case of “platelet integrin αIIbβ3 (from UniProt P05106 27-788) (complex)”, the amount of αIIbβ3 bound in test [4], in test [5] and in test [6] was 76 ng each time.

Turning to “GY^715 WALLITIADRKEFAKF^730 [β3 mutant 1]”, on skelemin fragment [1], the “Binding of [125I]skelemin” value is reported as “reduced level of skelemin binding”.

B1: recombinant fragment spanning immunoglobulin C2-like motifs 3–7 of mouse skelemin (domain or fragment)
chain: GPVVAETRPGTKEVVVSVDDDGVISLNFECDQMTPKSEFVWSKDYVPTEDSPRLEVENKGDKTKMTFKDLGTDDLGTYSCDVTDTDGIASSYLIDEEEMKRLLALSQEHKFPTVPTKSELAVEILEKGQVRFWMQAEKLSSNAKVSYIFNEKEIFEGPKYKMHIDRNTGIIEMFMEKLQDEDEGTYTFQIQDGKATGHSTLVLIGDVYKKLQKEAEFQRQEWIRKQGPHFAEYLSWEVTGECNVLLKCKVANIKKETHIVWYKDEREISVDEKHDFKDGICTLLITEFSKKDAGFYEVILKDDRGKDKSRLKLVDEAFQDLMTEVCKKIALSATDLKIQSTAEGIRLYSFVCYYLDDLKVNWSHNGTGIKYTDRVKSGVTGEQIWLQINEPTPNDKGKYVMELFDGKTGHQKTVDLSGQAFDEAFAEFQRLKQAAIAEKNRARVLGGLPDVVTIQEGKALNLTCNVWGDPPPEVSWLKNEKPLTSDDHCSLKFEAGKTAFFTISGVSTADSGKYGLVVKNKYGSETSDFTVSVFIPEEELRKGAMEPPKGNQKS
modifications: 125I label (IODO-GEN) where used as [125I]skelemin
In [7], B1 gave a Kd, high-affinity class of binding sites of 123 nM; a Kd, low-affinity class of binding sites of 1100 nM; a N, high-affinity interaction (skelemin to receptor) (skelemin per receptor) of 1; a N, low-affinity interaction (skelemin to receptor) (skelemin per receptor) of 0.33. In test [8], this molecule returned a reduction of binding against the wild-type peptide of 70%. In test [9], this molecule gave a reduction of binding against the wild-type peptide of 40 to 50%. In test [10], this molecule displayed a reduction of binding against the wild-type peptide of 70%.

B2: skelemin fragment: recombinant fragment spanning immunoglobulin C2-like motifs 3–7 of mouse skelemin, residues 1113–1666 (protein)
chain: GPVVAETRPGTKEVVVSVDDDGVISLNFECDQMTPKSEFVWSKDYVPTEDSPRLEVENKGDKTKMTFKDLGTDDLGTYSCDVTDTDGIASSYLIDEEEMKRLLALSQEHKFPTVPTKSELAVEILEKGQVRFWMQAEKLSSNAKVSYIFNEKEIFEGPKYKMHIDRNTGIIEMFMEKLQDEDEGTYTFQIQDGKATGHSTLVLIGDVYKKLQKEAEFQRQEWIRKQGPHFAEYLSWEVTGECNVLLKCKVANIKKETHIVWYKDEREISVDEKHDFKDGICTLLITEFSKKDAGFYEVILKDDRGKDKSRLKLVDEAFQDLMTEVCKKIALSATDLKIQSTAEGIRLYSFVCYYLDDLKVNWSHNGTGIKYTDRVKSGVTGEQIWLQINEPTPNDKGKYVMELFDGKTGHQKTVDLSGQAFDEAFAEFQRLKQAAIAEKNRARVLGGLPDVVTIQEGKALNLTCNVWGDPPPEVSWLKNEKPLTSDDHCSLKFEAGKTAFFTISGVSTADSGKYGLVVKNKYGSETSDFTVSVFIPEEELRKGAMEPPKGNQKS
modifications: 125I label (IODO-GEN) where used as [125I]skelemin; left off: GST, end not stated, cleaved
For the molecule B2, in the test with αIIbβ3 [11] (resting integrin, various concentrations), the “Interaction of resting soluble αIIbβ3 with immobilized skelemin fragment” value is “No interaction was detected”. Moreover, in the test on αIIbβ3 [11] (αIIbβ3 activated with 3 mM DTT 15 min at 4 °C, 0-500 μg/mL), the “Binding of DTT-treated soluble αIIbβ3 to immobilized skelemin fragment” value is “did not bind”. For the same molecule, the “Skelemin binding to αIIbβ3 immobilized directly on plastic” value with αIIbβ3 [12] is “small amount”.
